Activity calls are given as the source filed them. The calls are words filed in the database; no cut-off is given here.
How the values were obtained:
[1] = target: T1, Orotidine 5'-phosphate decarboxylase (Saccharomyces cerevisiae S288c, UniProt P03962); test: Inhibition of Saccharomyces cerevisiae uridine 5'-monophosphate synthase
T1 sequence (P03962 whole entry): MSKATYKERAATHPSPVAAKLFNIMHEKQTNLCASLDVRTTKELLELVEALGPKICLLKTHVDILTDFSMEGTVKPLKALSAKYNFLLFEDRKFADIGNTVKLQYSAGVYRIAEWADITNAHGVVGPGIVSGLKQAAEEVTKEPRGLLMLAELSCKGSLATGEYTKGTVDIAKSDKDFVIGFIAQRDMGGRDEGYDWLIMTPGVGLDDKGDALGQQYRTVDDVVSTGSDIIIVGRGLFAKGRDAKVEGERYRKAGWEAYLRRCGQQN

[2] = target: T1, Orotidine 5'-phosphate decarboxylase; test: Inhibition of Saccharomyces cerevisiae uridine 5'-monophosphate synthase after overnight incubation at room temperature by VP-ITC microcalorimetry
[3] = target: T2, Orotidine phosphate decarboxylase (Plasmodium falciparum) (UniProt Q8T6J6); settings: 0.5 to 5 mM
T2 sequence (whole entry): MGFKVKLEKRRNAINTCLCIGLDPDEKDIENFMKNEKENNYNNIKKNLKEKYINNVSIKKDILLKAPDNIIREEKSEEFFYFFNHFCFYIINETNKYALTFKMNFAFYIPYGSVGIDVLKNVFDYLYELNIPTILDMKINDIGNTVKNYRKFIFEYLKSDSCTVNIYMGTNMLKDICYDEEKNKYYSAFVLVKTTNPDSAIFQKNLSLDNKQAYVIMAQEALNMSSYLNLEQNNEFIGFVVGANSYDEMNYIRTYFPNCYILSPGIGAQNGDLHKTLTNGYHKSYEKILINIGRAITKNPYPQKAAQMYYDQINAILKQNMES

[4] = target: Orotidine 5'-phosphate decarboxylase (Methanobacterium thermoautotrophicum) (UniProt O26232); test: Competitive inhibition of Methanothermobacter thermautotrophicus uridine 5'-monophosphate synthase after overnight incubation at room temperature by Lineweaver-Burke plot analysis
Chain of Orotidine 5'-phosphate decarboxylase (Methanobacterium thermoautotrophicum) (O26232 whole entry, looked up): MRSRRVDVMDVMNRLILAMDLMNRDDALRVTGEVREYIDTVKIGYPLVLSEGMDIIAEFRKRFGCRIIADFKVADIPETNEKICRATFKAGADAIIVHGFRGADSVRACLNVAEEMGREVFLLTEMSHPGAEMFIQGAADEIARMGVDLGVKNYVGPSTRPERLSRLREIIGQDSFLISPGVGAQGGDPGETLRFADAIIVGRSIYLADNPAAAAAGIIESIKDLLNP
How it was run: (§1)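 Isothermal titration calorimetry with Mt ODCase (final 20 nM). Enzyme stock was kept in 50 mM Tris pH 7.5, 20 mM DTT, 40 mM NaCl overnight at rt. Assay buffer was degassed 50 mM Tris pH 7.5 with 1 mM DTT. Run at 55 °C, started by injecting 5 mM OMP in 50 mM Tris. Inhibitor series spanned 5–40 µM or 0.5–5 mM. Competitive Ki was derived from Ki(app) = Ki(1+[S]/KM).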

[5] = target: Orotidine 5'-phosphate decarboxylase (Methanobacterium thermoautotrophicum, UniProt O26232); test: Inhibition of Methanothermobacter thermautotrophicus uridine 5'-monophosphate synthase after overnight incubation at room temperature by VP-ITC microcalorimetry; how it was run: as §1
Chain of Orotidine 5'-phosphate decarboxylase (Methanobacterium thermoautotrophicum, UniProt O26232) (O26232 whole entry): as the sequence (O26232 whole entry, looked up) above

[6] = Inhibition of Helicobacter pylori uridine 5'-monophosphate synthase after overnight incubation at room temperature by VP-ITC microcalorimetry
How it was run: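 Reversible inhibition measured by ITC with Hp ODCase (final 60 nM) and 20 µM OMP substrate. Assay buffer was degassed 50 mM Tris pH 7.5 with 1 mM DTT. Inhibitor series were 0.25–1.5 µM or 0.25–2.5 mM. Ki was fitted as competitive from Ki(app) = Ki(1+[S]/KM).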

Question: With `O=c1cc(O)n([C@@H]2O[C@H](COP(=O)(O)O)[C@@H](O)[C@H]2O)c(=O)[nH]1` as the molecule, how does the Ki [1] read?
Answer: 0.0088 nM

Question: What about the Ki [2] of the same molecule?
Answer: 0.009 nM

Question: With `N#Cc1cc(=O)[nH]c(=O)n1[C@@H]1O[C@H](COP(=O)(O)O)[C@@H](O)[C@H]1O` as the molecule, how does the inhibition [3] read?
Answer: Active

Question: Which results are given for `NC(=O)c1[nH]nc([C@@H]2O[C@H](COP(=O)(O)O)[C@@H](O)[C@H]2O)c1O`?
Answer: inhibition [4]: Active; Ki [5]: 6200 nM; Ki [2]: 5 nM; Ki [6]: 130 nM

Source: ChEMBL document CHEMBL1165920, “Structural determinants for the inhibitory ligands of orotidine-5'-monophosphate decarboxylase” (Bioorg Med Chem, 2010)
